Source: ChEMBL document CHEMBL3763019, “Discovery of benzenesulfonamide derivatives as potent PI3K/mTOR dual inhibitors with in vivo efficacies against hepatocellular carcinoma” (Bioorg Med Chem, 2016)

Experiments:
[1] = Antiproliferative activity against human OVCAR5 cells incubated for 48 hrs by sulforhodamine B assay; type: functional; details: OVCAR-5, 48 h
Method in brief: (§1)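 Run externally by the US National Cancer Institute as part of its 60 human cancer cell line cytotoxicity screen (NCI-60).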

786-0 = experiment: Antiproliferative activity against human 786-0 cells incubated for 48 hrs by sulforhodamine B assay; type: functional; details: 786-0, 48 h; method in brief: as §1
[2] = Antiproliferative activity against human Caki1 cells incubated for 48 hrs by sulforhodamine B assay; type: functional; details: CAKI-1, 48 h; method in brief: as §1
[3] = Antiproliferative activity against human TK10 cells incubated for 48 hrs by sulforhodamine B assay; type: functional; details: TK-10, 48 h
[4] = Antiproliferative activity against human BT549 cells incubated for 48 hrs by sulforhodamine B assay; type: functional; details: BT-549, 48 h; method in brief: as §1
T47D = experiment: Antiproliferative activity against human T47D cells incubated for 48 hrs by sulforhodamine B assay; type: functional; method in brief: as §1
[5] = target: Serine/threonine-protein kinase mTOR (Homo sapiens, UniProt P42345); experiment: Inhibition of mTOR kinase (unknown origin) assessed as suppression of ULight-4E-BP1 substrate phosphorylation incubated for 1 hr by lance ultra assay
[6] = Antitumor activity against human Bel7404 cells xenografted in BALB/c nude mouse assessed as reduction in tumor volume at 30 mg/kg, po qd for 14 consecutive days relative to control; type: functional, BEL-7404; set-up: scale not given: the % may be the effect or the level left
Method in brief: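 Male BALB/c nude mice carried implanted BEL-7404 tumours and were randomized once tumours reached 100–300 mm³ (about 12 days); there were 6 per treated group and 8 controls. Drug in 5% polysorbate 80/water was given orally once daily for 14 days from day 13. Tumour volume (1/2·a·b·b) and body weight were tracked, with sacrifice on day 29. The read-out was relative tumour volume versus vehicle, reported as mean SE.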

Mus musculus = experiment: Toxicity in BALB/C nude mouse xenografted with human Bel7404 cells assessed as mortality at 30 mg/kg, po qd for 14 consecutive days; type: organism-based; details: in vivo
Method in brief: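 Male BALB/C nude mice were implanted with BEL-7404 cells. When tumors reached 100–300 mm³ (after 12 days), mice were randomized to 6 per treatment group and 8 controls. The drug, suspended in 5% polysorbate 80 in water, was given orally once daily for 14 days from day 13. Body weight and mortality were tracked during dosing, and mice were sacrificed on day 29.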

[7] = Half life in rat liver microsomes; type: ADME
A549 = experiment: Cytotoxicity against human A549 cells after 72 hrs by MTT assay; type: functional, cell-based; details: A549, 72 h
Method in brief: (§2)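 Log-phase cells at 40,000–50,000 cells/mL in DMEM with 10% FBS and antibiotics were seeded and cultured overnight at 37 °C, 5% CO₂. Compounds were diluted in DMSO/PBS from 10^-4 to 10^-9 M and applied for 72 h. MTT (5 mg/mL stock) was then added for 4 h and absorbance read at 570 nm. IC50 came from nonlinear regression on triplicate wells, averaged.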

MDA-MB-231 = experiment: Cytotoxicity against human MDA-MB-231 cells after 72 hrs by MTT assay; type: functional, cell-based; details: MDA-MB-231, 72 h; method in brief: as §2
[8] = target: Phosphatidylinositol 4,5-bisphosphate 3-kinase catalytic subunit delta isoform (Homo sapiens, UniProt O00329); experiment: Inhibition of PI3K-delta (unknown origin) using PIP2 as substrate incubated for 1 hr by Kinase-Glo luminescent kinase assay
[9] = target: Phosphatidylinositol 4,5-bisphosphate 3-kinase catalytic subunit beta isoform (Homo sapiens, UniProt P42338); experiment: Inhibition of PI3K-beta (unknown origin) at 10 nM after 40 mins by ADP-Glo luminescent kinase assay
Method in brief: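 Final enzyme was PI3Kβ 4.8 nM and PI3Kγ 7.6 nM. ADP-Glo reagent stopped the reaction (40 min), then detection reagent was added (60 min) and luminescence read. Percent inhibition was derived from RLU.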

[10] = Antiproliferative activity against human MOLT4 cells incubated for 48 hrs by sulforhodamine B assay; type: functional; details: MOLT-4, 48 h; method in brief: as §1
SR = experiment: Antiproliferative activity against human SR cells incubated for 48 hrs by sulforhodamine B assay; type: functional; method in brief: as §1
[11] = Antiproliferative activity against human HOP62 cells incubated for 48 hrs by sulforhodamine B assay; type: functional; details: HOP-62, 48 h; method in brief: as §1
NCI-H226 = experiment: Antiproliferative activity against human NCI-H226 cells incubated for 48 hrs by sulforhodamine B assay; type: functional; details: NCI-H226, 48 h; method in brief: as §1
NCI-H460 = experiment: Antiproliferative activity against human NCI-H460 cells incubated for 48 hrs by sulforhodamine B assay; type: functional; details: NCI-H460, 48 h; method in brief: as §1
[12] = Antiproliferative activity against human HCT15 cells incubated for 48 hrs by sulforhodamine B assay; type: functional; details: HCT-15, 48 h; method in brief: as §1
[13] = Antiproliferative activity against human SF268 cells incubated for 48 hrs by sulforhodamine B assay; type: functional; details: SF-268, 48 h; method in brief: as §1
[14] = Antiproliferative activity against human SF295 cells incubated for 48 hrs by sulforhodamine B assay; type: functional; details: SF-295, 48 h; method in brief: as §1
[15] = Antiproliferative activity against human SF539 cells incubated for 48 hrs by sulforhodamine B assay; type: functional; details: SF-539, 48 h; method in brief: as §1
[16] = Antiproliferative activity against human SNB19 cells incubated for 48 hrs by sulforhodamine B assay; type: functional; details: SNB-19, 48 h; method in brief: as §1
U-251 = experiment: Antiproliferative activity against human U251 cells incubated for 48 hrs by sulforhodamine B assay; type: functional; details: U-251, 48 h
SK-MEL-28 = experiment: Antiproliferative activity against human SK-MEL-28 cells incubated for 48 hrs by sulforhodamine B assay; type: functional; details: SK-MEL-28, 48 h; method in brief: as §1
[17] = Antiproliferative activity against human UACC257 cells incubated for 48 hrs by sulforhodamine B assay; type: functional; details: UACC-257, 48 h
[18] = Antiproliferative activity against human UACC62 cells incubated for 48 hrs by sulforhodamine B assay; type: functional; details: UACC-62, 48 h
[19] = read-out: pLC50 (the source's name) (converted)

Chain of Phosphatidylinositol 4,5-bisphosphate 3-kinase catalytic subunit beta isoform (P42338 whole entry, looked up, canonical isoform): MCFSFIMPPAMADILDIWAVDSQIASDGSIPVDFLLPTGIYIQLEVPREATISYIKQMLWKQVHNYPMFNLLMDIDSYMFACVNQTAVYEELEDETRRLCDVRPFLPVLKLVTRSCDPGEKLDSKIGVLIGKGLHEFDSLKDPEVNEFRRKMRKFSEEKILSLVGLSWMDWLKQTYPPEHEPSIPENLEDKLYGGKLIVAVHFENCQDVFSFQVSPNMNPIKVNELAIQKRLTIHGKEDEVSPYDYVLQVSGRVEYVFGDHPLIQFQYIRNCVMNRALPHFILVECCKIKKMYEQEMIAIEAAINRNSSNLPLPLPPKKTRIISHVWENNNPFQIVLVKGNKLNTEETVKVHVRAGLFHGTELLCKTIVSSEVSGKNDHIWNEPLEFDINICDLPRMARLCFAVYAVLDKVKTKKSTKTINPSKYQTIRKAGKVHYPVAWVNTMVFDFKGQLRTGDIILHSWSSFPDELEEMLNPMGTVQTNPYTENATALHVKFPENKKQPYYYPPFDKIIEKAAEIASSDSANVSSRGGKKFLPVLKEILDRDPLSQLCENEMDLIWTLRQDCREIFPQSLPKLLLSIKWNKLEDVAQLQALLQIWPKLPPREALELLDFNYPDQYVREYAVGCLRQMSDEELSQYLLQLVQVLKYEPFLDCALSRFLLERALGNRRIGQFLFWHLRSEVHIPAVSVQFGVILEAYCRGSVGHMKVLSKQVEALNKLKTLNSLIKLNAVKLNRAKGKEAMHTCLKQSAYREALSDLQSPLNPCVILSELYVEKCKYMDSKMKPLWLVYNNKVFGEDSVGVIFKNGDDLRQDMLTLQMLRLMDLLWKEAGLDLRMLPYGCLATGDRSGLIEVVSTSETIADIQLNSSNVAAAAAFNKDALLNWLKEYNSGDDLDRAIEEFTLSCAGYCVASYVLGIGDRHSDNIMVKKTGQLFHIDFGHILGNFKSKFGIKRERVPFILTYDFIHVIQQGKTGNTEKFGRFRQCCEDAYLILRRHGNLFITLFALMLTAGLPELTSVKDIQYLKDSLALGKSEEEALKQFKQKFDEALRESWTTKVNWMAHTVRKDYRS
Chain of Phosphatidylinositol 4,5-bisphosphate 3-kinase catalytic subunit delta isoform (O00329 whole entry, canonical isoform): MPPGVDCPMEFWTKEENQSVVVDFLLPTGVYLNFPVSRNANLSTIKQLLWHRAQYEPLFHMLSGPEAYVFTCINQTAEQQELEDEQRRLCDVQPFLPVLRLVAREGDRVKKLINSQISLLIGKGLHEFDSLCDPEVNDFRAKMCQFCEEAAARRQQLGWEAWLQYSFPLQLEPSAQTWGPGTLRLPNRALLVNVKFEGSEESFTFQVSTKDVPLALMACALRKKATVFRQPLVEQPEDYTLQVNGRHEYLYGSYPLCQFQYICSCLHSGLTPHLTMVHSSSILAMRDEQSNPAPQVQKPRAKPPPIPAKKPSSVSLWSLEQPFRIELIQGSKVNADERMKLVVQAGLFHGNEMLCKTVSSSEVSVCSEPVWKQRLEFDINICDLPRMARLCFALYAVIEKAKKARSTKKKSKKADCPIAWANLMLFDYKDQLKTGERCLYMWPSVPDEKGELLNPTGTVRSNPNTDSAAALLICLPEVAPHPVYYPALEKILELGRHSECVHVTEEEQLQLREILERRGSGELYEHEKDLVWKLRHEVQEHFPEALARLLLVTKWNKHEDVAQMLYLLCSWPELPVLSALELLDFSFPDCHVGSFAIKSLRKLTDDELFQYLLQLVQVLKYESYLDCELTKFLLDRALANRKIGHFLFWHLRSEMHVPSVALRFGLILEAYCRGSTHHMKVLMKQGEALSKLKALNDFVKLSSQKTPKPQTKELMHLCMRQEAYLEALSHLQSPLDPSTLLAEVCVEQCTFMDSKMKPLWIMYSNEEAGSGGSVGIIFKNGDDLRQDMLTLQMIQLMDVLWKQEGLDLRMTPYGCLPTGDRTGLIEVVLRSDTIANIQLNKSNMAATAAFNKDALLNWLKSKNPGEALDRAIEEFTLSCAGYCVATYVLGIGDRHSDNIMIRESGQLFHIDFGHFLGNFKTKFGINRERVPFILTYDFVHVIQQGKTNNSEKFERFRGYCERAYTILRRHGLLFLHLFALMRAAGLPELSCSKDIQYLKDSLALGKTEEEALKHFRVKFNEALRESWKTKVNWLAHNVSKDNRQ

COc1ncc(-c2ccc3nccc(C#CCN4CCN(S(C)(=O)=O)CC4)c3c2)cc1NS(=O)(=O)c1ccc(F)cc1F
GI50 [1]: 0.0372 µM | CC50 [1, 19]: 60.3 µM | TGI ([1]; read-out: pTGI (converted)): 16.2 µM | GI50 (786-0): 0.0447 µM | CC50 (786-0; [19]): 49 µM | TGI (786-0; read-out: pTGI (converted)): 1.45 µM | GI50 [2]: 0.155 µM | CC50 [2, 19]: 40.7 µM | TGI ([2]; read-out: pTGI (converted)): 13.8 µM | GI50 [3]: 0.0118 µM | CC50 [3, 19]: 38.9 µM | GI50 [4]: 0.0417 µM | CC50 [4, 19]: 4.57 µM | TGI ([4]; read-out: pTGI (converted)): 0.813 µM | GI50 (T47D): < 0.01 µM | CC50 (T47D; [19]): > 100 µM | TGI (T47D; read-out: pTGI (converted)): 0.0135 µM | IC50 [5]: 0.0054 µM | Activity [6]: 52% | Activity (Mus musculus): Non-toxic | half-life [7]: 29 min | IC50 (A549): 1.78 µM | IC50 (MDA-MB-231): 1.44 µM | IC50 [8]: 0.014 µM | inhibition [9]: 69% | GI50 [10]: 0.038 µM | CC50 [10, 19]: > 100 µM | TGI ([10]; read-out: pTGI (converted)): 1.15 µM | GI50 (SR): 0.251 µM | CC50 (SR; [19]): > 100 µM | TGI (SR; read-out: pTGI (converted)): 15.5 µM | GI50 [11]: < 0.01 µM | CC50 [11, 19]: 63.1 µM | TGI ([11]; read-out: pTGI (converted)): 2.82 µM | GI50 (NCI-H226): 0.245 µM | CC50 (NCI-H226; [19]): 7.24 µM | TGI (NCI-H226; read-out: pTGI (converted)): 1.82 µM | GI50 (NCI-H460): 0.0513 µM | CC50 (NCI-H460; [19]): 30.9 µM | TGI (NCI-H460; read-out: pTGI (converted)): 2.14 µM | GI50 [12]: 0.055 µM | CC50 [12, 19]: 6.61 µM | TGI ([12]; read-out: pTGI (converted)): 1.35 µM | GI50 [13]: 0.11 µM | CC50 [13, 19]: 25.1 µM | TGI ([13]; read-out: pTGI (converted)): 2.88 µM | GI50 [14]: 0.0741 µM | CC50 [14, 19]: 29.5 µM | TGI ([14]; read-out: pTGI (converted)): 1 µM | GI50 [15]: 0.055 µM | CC50 [15, 19]: 2.69 µM | TGI ([15]; read-out: pTGI (converted)): 0.363 µM | GI50 [16]: 0.355 µM | CC50 [16, 19]: 15.1 µM | TGI ([16]; read-out: pTGI (converted)): 2.51 µM | GI50 (U-251): 0.178 µM | CC50 (U-251; [19]): 4.68 µM | TGI (U-251; read-out: pTGI (converted)): 1.51 µM | GI50 (SK-MEL-28): 0.0347 µM | CC50 (SK-MEL-28; [19]): 5.25 µM | TGI (SK-MEL-28; read-out: pTGI (converted)): 1.05 µM | GI50 [17]: 0.0389 µM | CC50 [17, 19]: 15.5 µM | TGI ([17]; read-out: pTGI (converted)): 0.603 µM | GI50 [18]: 0.0331 µM | CC50 [18, 19]: 3.24 µM | TGI ([18]; read-out: pTGI (converted)): 0.282 µM
